Data as given in ChEMBL document CHEMBL1154648, “1,3-Dipolar cycloaddition of C-aryl-N-phenylnitrones to (R)-1-(1-phenylethyl)-3-[(E)-arylmethylidene]tetrahydro-4(1H)-pyridinones: synthesis and antimycobacterial evaluation of enantiomerically pure spiroisoxazolidines” (2010).
Converted amounts (≈) assume the structure as drawn.

Key:
[1] = system: Mycobacterium tuberculosis; assay: Antitubercular activity against Mycobacterium tuberculosis H37Rv after 28 days by agar dilution method; assay type: functional; conditions: 672 h
Outline: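 Tenfold serial dilutions were incorporated into Middlebrook 7H11 agar with OADC. The H37Rv inoculum came from fresh 7H11/OADC slants, set to 1 mg/mL wet weight in 0.05% Tween 80 saline and diluted 10^-2 (about 10^7 cfu/mL). 5 µL was spotted per tube and incubated at 37 °C, read at 28 days. MIC was the lowest concentration giving complete growth inhibition, tested in triplicate.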

[2] = system: Mycobacterium tuberculosis; assay: Ratio of MIC for drug to MIC for ethambutol against Mycobacterium tuberculosis H37Rv after 28 days by agar dilution method; assay type: functional

Cc1ccc([C@@H]2C(c3ccc(Cl)cc3)=NO[C@]23CN([C@H](C)c2ccccc2)CCC3=O)cc1
MIC [1]: 6.82 µM (≈ 3.13 µg/mL)

C[C@H](c1ccccc1)N1CCC(=O)[C@]2(C1)ON=C(c1ccc(Cl)cc1)[C@H]2c1cccc2ccccc12
MIC [1]: 25.2 µM (≈ 12.5 µg/mL)

C[C@H](c1ccccc1)N1CCC(=O)[C@]2(C1)ON=C(c1ccc(Cl)cc1)[C@H]2c1ccc(Cl)cc1
MIC [1]: 3.25 µM (≈ 1.56 µg/mL)

C[C@H](c1ccccc1)N1CCC(=O)[C@@]2(C1)ON(c1ccccc1)[C@H](c1ccccc1)[C@@H]2c1ccccc1Cl
MIC [1]: 5.98 µM (≈ 3.13 µg/mL)

C[C@H](c1ccccc1)N1CCC(=O)[C@@]2(C1)[C@@H](c1ccccc1)ON(c1ccccc1)[C@@H]2c1ccccc1
MIC [1]: 25.6 µM (≈ 12.5 µg/mL)

C[C@H](c1ccccc1)N1CCC(=O)[C@]2(C1)ON(c1ccccc1)[C@@H](c1ccccc1)[C@H]2c1cccs1
MIC [1]: 6.33 µM (≈ 3.13 µg/mL)

C[C@H](c1ccccc1)N1CCC(=O)[C@@]2(C1)ON=C(c1ccc(Cl)cc1)[C@H]2c1ccccc1
MIC [1]: 14.1 µM (≈ 6.25 µg/mL)

C[C@H](c1ccccc1)N1CCC(=O)[C@]2(C1)ON=C(c1ccccc1)[C@H]2c1cccc2ccccc12
MIC [1]: 27.1 µM (≈ 12.5 µg/mL)

Cc1ccc([C@H]2[C@@H](c3ccc(Cl)cc3)[C@@]3(CN([C@H](C)c4ccccc4)CCC3=O)ON2c2ccccc2)cc1
MIC [1]: 11.6 µM (≈ 6.25 µg/mL)

Cc1ccc([C@@H]2[C@H](c3ccccc3)N(c3ccccc3)O[C@]23CN([C@H](C)c2ccccc2)CCC3=O)cc1
MIC [1]: 12.4 µM (≈ 6.25 µg/mL)

C[C@H](c1ccccc1)N1CCC(=O)[C@]2(C1)ON(c1ccccc1)[C@@H](c1ccccc1)[C@H]2c1ccccc1
MIC [1]: 25.6 µM (≈ 12.5 µg/mL)

C[C@H](c1ccccc1)N1CCC(=O)[C@]2(C1)ON=C(c1ccccc1)[C@H]2c1ccccc1Cl
MIC [1]: 7.03 µM (≈ 3.13 µg/mL)

Cc1ccc([C@@H]2[C@H](c3ccc(Cl)cc3)[C@]3(CN([C@H](C)c4ccccc4)CCC3=O)ON2c2ccccc2)cc1
MIC [1]: 23.3 µM (≈ 12.5 µg/mL)

Cc1ccc([C@@H]2C(c3ccccc3)=NO[C@]23CN([C@H](C)c2ccccc2)CCC3=O)cc1
MIC [1]: 14.7 µM (≈ 6.25 µg/mL)

Cc1ccc([C@@H]2[C@H](c3ccc(C)cc3)[C@]3(CN([C@H](C)c4ccccc4)CCC3=O)ON2c2ccccc2)cc1
Ratio [2]: 2.5
MIC [1]: 3.02 µM (≈ 1.56 µg/mL)

C[C@H](c1ccccc1)N1CCC(=O)[C@]2(C1)ON=C(c1ccccc1)[C@H]2c1ccc(Cl)cc1
MIC [1]: 14.1 µM (≈ 6.25 µg/mL)

Cc1ccc([C@H]2[C@@H](c3cccs3)[C@@]3(CN([C@H](C)c4ccccc4)CCC3=O)ON2c2ccccc2)cc1
MIC [1]: 24.6 µM (≈ 12.5 µg/mL)

Cc1ccc([C@H]2[C@@H](c3ccccc3Cl)[C@@]3(CN([C@H](C)c4ccccc4)CCC3=O)ON2c2ccccc2)cc1
MIC [1]: 11.6 µM (≈ 6.25 µg/mL)

C[C@H](c1ccccc1)N1CCC(=O)[C@]2(C1)ON(c1ccccc1)[C@@H](c1ccccc1)[C@H]2c1ccccc1Cl
MIC [1]: 23.9 µM (≈ 12.5 µg/mL)

Cc1ccc([C@@H]2[C@H](c3ccccc3Cl)[C@]3(CN([C@H](C)c4ccccc4)CCC3=O)ON2c2ccccc2)cc1
MIC [1]: 11.6 µM (≈ 6.25 µg/mL)

C[C@H](c1ccccc1)N1CCC(=O)[C@@]2(C1)ON(c1ccccc1)[C@H](c1ccccc1)[C@@H]2c1ccccc1
MIC [1]: 25.6 µM (≈ 12.5 µg/mL)

Cc1ccc([C@H]2[C@@H](c3ccccc3)N(c3ccccc3)O[C@@]23CN([C@H](C)c2ccccc2)CCC3=O)cc1
MIC [1]: 24.9 µM (≈ 12.5 µg/mL)

C[C@H](c1ccccc1)N1CCC(=O)[C@]2(C1)ON=C(c1ccc(Cl)cc1)[C@H]2c1ccccc1Cl
MIC [1]: 3.25 µM (≈ 1.56 µg/mL)

Cc1ccc([C@@H]2[C@H](c3ccccc3)[C@]3(CN([C@H](C)c4ccccc4)CCC3=O)ON2c2ccccc2)cc1
MIC [1]: 49.7 µM (≈ 25 µg/mL)

Cc1ccc([C@H]2N(c3ccccc3)O[C@H](c3ccccc3)[C@@]23CN([C@H](C)c2ccccc2)CCC3=O)cc1
MIC [1]: 24.9 µM (≈ 12.5 µg/mL)

Cc1ccc([C@@H]2[C@H](c3ccc(C)cc3)N(c3ccccc3)O[C@]23CN([C@H](C)c2ccccc2)CCC3=O)cc1
MIC [1]: 6.06 µM (≈ 3.13 µg/mL)

C[C@H](c1ccccc1)N1CCC(=O)[C@]2(C1)ON=C(c1ccccc1)[C@H]2c1ccccc1
MIC [1]: 60.9 µM (≈ 25 µg/mL)

Cc1ccc([C@H]2[C@@H](c3ccccc3)[C@@]3(CN([C@H](C)c4ccccc4)CCC3=O)ON2c2ccccc2)cc1
MIC [1]: 49.7 µM (≈ 25 µg/mL)

CC[C@@H](CO)NCCN[C@@H](CC)CO [ETHAMBUTOL]
MIC [1]: 7.64 µM (≈ 1.56 µg/mL)

NNC(=O)c1ccncc1 [ISONIAZID]
MIC [1]: 0.36 µM (≈ 0.0494 µg/mL)

CO[C@H]1/C=C/O[C@@]2(C)Oc3c(C)c(O)c4c(O)c(c(/C=N/N5CCN(C)CC5)c(O)c4c3C2=O)NC(=O)/C(C)=C\C=C\[C@H](C)[C@H](O)[C@@H](C)[C@@H](O)[C@@H](C)[C@H](OC(C)=O)[C@@H]1C [RIFAMPIN]
MIC [1]: 0.12 µM (≈ 0.0988 µg/mL)
